Source: PubChem
Compounds with a hit are over-represented: about 3.4% of the library has one in this group of screens.
MDM2 E3 inh: inhibitors of human Mdm2 E3 ubiquitin ligase; Q00987; cell-based MDM2 ubiquitination luciferase reporter, 2 h; 0 = plate control, 100 = twice control, blank-subtracted; signal enhancement, % at 5 µM; 210,000 tested, 0.11% active; AID 1230;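 active means signal enhancement of 30% or more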;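 further: luminescence tracks abundance of the self-degrading MDM2-luciferase fusion protein; higher signal means inhibition of MDM2 E3 ligase activity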
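Assay system: stable mammalian line carrying autodegrading MDM2–luciferase fusion reporter; Input: 2000 cells in each well; Compound dosing: single-point 5 µM; Schedule: 2 h compound exposure at 37 °C; Signal: SteadyLite luciferase luminescence after 15 min room-temperature reagent incubation; Evaluation: % luminescence enhancement versus blank-corrected plate control mean; Benchmarks: plate controls and plate blanks.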
Cl transport mod: KCC2 (human) Cl- transport modulation; KCC2 cells, thallium flux FluoZin-2 fluorescence; 190,000 tested, 2.2% active; B-score of Tl+ flux slope (higher = more flux/activation; lower = inhibition) at 10 µM;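 active means thallium flux slope and its plate-corrected score both differing from the plate sample mean at a set confidence after two filtering rounds, in either direction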;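 further: slope of fluorescence scaled to starting intensity during 10 to 20 s after thallium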
p97 ATPase inh: inhibitors of human p97 ATPase. P55072. recombinant p97 ATPase, Kinase-Glo ATP luminescence, 3 h. inhibition, % at 8 µM. 220,000 tested, 0.42% active. AID 1481; in the data active means inhibition above about 15%;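 further: 0% = DMSO vehicle and 100% = wells lacking enzyme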
Redox H2O2 prof: compounds producing H2O2 with reducing agent – biochemical, NIH compound library profiling, artefact control for MLSCN library redox annotation, primary screen; DTT-dependent redox cycling H2O2, phenol red/HRP absorbance; 100% = 100 µM peroxide control, 0% = buffer; activation, % at 10 µM; 200,000 tested, 0.03% active;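 active means activation of at least 50% relative to the plate's high and low controls in the primary single-dose screen; inactive means activation below 50%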;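 further: compound incubated with DTT at 0.8 mM final as the reducing agent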
ROMK mod: modulates human ROMK potassium channel activity; P48048; Tet-inducible ROMK, thallium flux fluorescence; actives lie on both sides; B-score at 10 µM; 130,000 tested, 2% active; AID 1918;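 active means signal ratio slope over the read window, or its plate-corrected B-score, at least 3 SD from the plate mean, either direction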;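 further: B-score of the F/F0 ratio slope over 7 to 12 s after thallium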
PKD1 kinase inh: blocks activity of human protein kinase D1 | Q15139 | PKD1 kinase fluorescence polarization assay | inhibition, % (concentration not given with the values) | 200,000 tested, 0.056% active; in the data active means inhibition above about 50%
Target sequence (Q15139 whole entry, looked up): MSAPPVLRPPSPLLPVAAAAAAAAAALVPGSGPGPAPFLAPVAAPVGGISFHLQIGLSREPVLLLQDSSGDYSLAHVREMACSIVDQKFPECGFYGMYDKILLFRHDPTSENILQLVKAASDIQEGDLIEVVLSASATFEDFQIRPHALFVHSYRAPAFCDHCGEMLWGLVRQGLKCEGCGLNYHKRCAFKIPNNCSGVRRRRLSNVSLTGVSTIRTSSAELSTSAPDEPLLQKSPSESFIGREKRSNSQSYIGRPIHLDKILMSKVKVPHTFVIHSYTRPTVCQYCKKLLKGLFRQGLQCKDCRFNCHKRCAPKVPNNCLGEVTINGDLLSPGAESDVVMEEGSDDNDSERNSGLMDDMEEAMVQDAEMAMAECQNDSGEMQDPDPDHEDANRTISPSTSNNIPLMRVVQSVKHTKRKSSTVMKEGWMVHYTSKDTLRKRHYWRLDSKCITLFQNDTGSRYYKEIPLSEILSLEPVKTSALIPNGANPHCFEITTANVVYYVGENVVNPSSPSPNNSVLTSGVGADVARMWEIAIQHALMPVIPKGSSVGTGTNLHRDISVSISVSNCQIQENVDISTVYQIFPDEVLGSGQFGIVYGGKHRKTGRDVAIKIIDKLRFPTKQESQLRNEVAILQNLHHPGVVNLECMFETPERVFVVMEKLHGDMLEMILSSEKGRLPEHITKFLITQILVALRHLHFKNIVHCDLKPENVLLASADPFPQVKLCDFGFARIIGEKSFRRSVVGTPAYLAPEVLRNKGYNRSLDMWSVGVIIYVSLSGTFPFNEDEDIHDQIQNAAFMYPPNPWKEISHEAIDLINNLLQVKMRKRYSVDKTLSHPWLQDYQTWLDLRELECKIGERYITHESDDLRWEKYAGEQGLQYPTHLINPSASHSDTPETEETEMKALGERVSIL
ROMK retest: human ROMK channel modulation, retest confirmation; shares compounds with ROMK mod; ROMK thallium flux, fluorescence ratio; active compounds read low; normalized thallium flux (F/F0 slope) at 10 µM; 3,000 tested, 54% active;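 active means Flux at 10 µM at least 3 SD below or above vehicle control mean in one or both replicates; inconclusive means no clear call, values can overlap the other calls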
* hit, by the source's call; i = inactive; ? = inconclusive; / = no result given.

SMILES | MDM2 E3 inh | Cl transport mod | p97 ATPase inh | Redox H2O2 prof | ROMK mod | PKD1 kinase inh | ROMK retest
COCCNC(=O)/C(C#N)=C/c1ccc(OC(=O)c2cccs2)c(OC)c1 | -29 | -0.034 | 5 | 0 | -4.4* | 5 | 0.044*
O=C(c1ccc(O)cc1)c1ccc(O)cc1O | / | 1.1 | 5 | / | / | / | /
Cn1nnnc1SCCNCc1ccccc1OCc1ccc(F)cc1 | -11 | -2.2 | -4 | -2 | -3.8* | 7 | 0.059*
O=C(Nc1cc2ccccc2oc1=O)c1ccccc1 | -85 | / | -10 | -1 | -0.13 | 1 | /
O=C1CSC(c2ccccc2Cl)N1 (stereo not given) | -17 | 0.54 | -4 | -1 | 3.5* | 8 | 0.089
COc1cccc(N2CCN(c3ncnc4c3[nH]c3ccc(F)cc34)CC2C)c1 (stereo not given) | -15 | -1 | 6 | 3 | -3* | -7 | 0.057*
CCOC(=O)c1[nH]c(C(=O)O)c(CCC(=O)OC)c1C | -8 | 0.28 | 4 | 1 | / | -7 | /
CC(C)(C)CC(C)(C)Nc1c(-c2ccc(O)cc2)nc2cnccn12 | / | -0.037 | -2 | 2 | -1.1 | 2 | /
Cc1cc(SC(C)C(=O)NCC(=O)Nc2ccc(F)c(F)c2F)nc2ccccc12 (stereo not given) | -6 | 1.3 | 3 | 1 | / | 0 | /
CN(Cc1ccc(-n2cccn2)cc1)Cc1cn(C)nc1-c1ccccc1F | -3 | 0.1 | 2 | -1 | 0.022 | -5 | /
C=CCN1C(c2ccc(Br)cc2)=CS/C1=C(/C#N)c1nnc(N2CCOCC2)n1-c1ccccc1 | -2 | -2.7 | 6 | 0 | -3.9* | -7 | 0.057*
CCOc1cc(C2NN=C(c3ccccc3)S2)ccc1OCc1ccc(F)cc1 (stereo not given) | -39 | -0.68 | -2 | 0 | -0.0019 | -2 | /
O=C1OC(/C=C/c2ccc(Cl)cc2Cl)=NC/1=C\c1cccs1 | 6 | 0.82 | 2 | 0 | -2.9* | -5 | 0.059*
COc1cc(OC)c(/C=N/NC(=O)Cn2nc([N+](=O)[O-])cc2C)c(OC)c1 | -6 | 1.4 | 2 | / | / | / | /
N#C/C(=C\c1ccc(-c2ccc(C(=O)O)cc2)o1)c1nc2ccccc2[nH]1 | -3 | i | 6 | 0 | / | -9 | /
O=C(O)C1CCCN(S(=O)(=O)c2ccc(Br)s2)C1 (stereo not given) | 0 | 1 | 3 | -1 | 0.59 | 5 | /
Cc1ccc(N2NC(=O)/C(=C\c3cc4c(cc3[N+](=O)[O-])OCO4)C2=O)cc1C | 11 | -2.6 | 3 | 2 | -4.9* | -9 | 0.048*
CNS(=O)(=O)c1ccc(NC(=O)C2c3ccccc3Oc3ccccc32)cc1 | 4 | 0.063 | 9 | 0 | / | 2 | /
O=C(c1cc(COc2c(F)cccc2F)on1)N1CCC(c2ccccc2F)C1 (stereo not given) | 15 | -3 | -4 | -1 | 0.13 | -5 | /
OCCCCNCc1ccc(OCc2ccc(Cl)cc2Cl)cc1 | -20 | -0.72 | 4 | -3 | / | -7 | 0.053*
Cc1ccccc1Cn1c2ccccc2c2cnn(CC(=O)N3CCN(c4ccccc4)CC3)c(=O)c21 | -8 | 0.01 | -7 | -1 | / | 16 | /
Cc1cccc(OCc2n(CC(=O)OC3CC(C)CCC3C(C)C)c3ccccc3[n+]2C)c1 (stereo not given) | -13 | 0.91 | 5 | -1 | -6.2* | -6 | 0.037*
O=C(Nc1ccccc1)c1ccccc1OCC(O)CN1C(=O)c2ccccc2S1(=O)=O (stereo not given) | -11 | -1.8 | 4 | 14 | / | -4 | 0.061*
O=C(CCl)NC(Cc1ccccc1)c1ccccc1 (stereo not given) | -22 | 0.78 | 4 | 0 | -0.4 | 9 | 0.087
C#CC[N+](C)(C)CCN1C(=O)C2C(c3ccccc3)C=CC(c3ccccc3)C2C1=O (stereo not given) | -4 | 0.84 | 2 | 0 | 0.42 | -4 | /
SMILES | MDM2 E3 inh | Cl transport mod | p97 ATPase inh | Redox H2O2 prof | ROMK mod | PKD1 kinase inh | ROMK retest
CN(O)/C=N/C(=S)Nc1ccc(Cl)cc1Cl | -1 | 1.2 | 1 | 0 | 2.4* | 0 | 0.08
COc1cc(/C=C/C(=O)OCC(=O)NC2CC2)cc(S(=O)(=O)N2CCc3ccccc32)c1OC | -10 | -1.1 | -2 | -1 | -18* | -4 | 0.071
C/C(=N\N=C(/N)c1nonc1N)c1ccc2c(c1)OCO2 | -18 | 0.91 | -6 | / | -0.088 | / | /
Cc1cc2oc(=O)cc(Cn3ccnc3)c2cc1C | -6 | 0.17 | 2 | 3 | -6.3* | 0 | 0.077
CCc1ccc2[nH]c(=O)c(CN(CCN(CC)CC)C(=S)NCc3ccco3)cc2c1 | 9 | -0.096 | 7 | 0 | -3.3* | 0 | 0.064*
Cc1[nH]c(=O)[nH]c(=O)c1S(=O)(=O)N1CCN(c2ccccc2F)CC1 | -12 | -0.71 | 6 | -4 | / | -6 | /
Cc1cc2c(cc1S(=O)(=O)N(C)c1ccccc1)NC(=O)CO2 | -5 | -2 | 1 | 0 | -5* | -1 | 0.053*
CCOC(=O)Cc1csc(NC(=O)c2ccc(OC)c(OC)c2)n1 | 7 | -0.0054 | -1 | -8 | / | 8 | /
COc1ccc(NC(=S)NCCCCCC(=O)C[N+](=O)[O-])cc1 | -9 | 0.6 | 4 | -2 | 1.1* | 4 | 0.092
CCCC1=C(C(=O)OCC)C(c2cccs2)C(C#N)=C(N)O1 (stereo not given) | -19 | -0.085 | 4 | 0 | 2.3* | -4 | 0.08
CC1(C)Cc2c(c(-c3ccccc3)[nH]c(=O)c2C#N)CS1 | 3 | / | -2 | 0 | 0.62 | 1 | /
O=C(O)c1ccc(COc2ccc(Cl)cc2)o1 | -28 | 0.084 | 3 | 1 | / | 3 | ?
COc1ccccc1S(=O)(=O)Cc1ccc(C(=O)N2CCN(c3ccccn3)CC2)o1 | -26 | -0.43 | 0 | -1 | / | -1 | /
Cc1ccc(C(C)C)c(OCC(=O)NN=C(CCl)CCl)c1 | -3 | 0.22 | 2 | / | -4.6* | / | 0.06*
CC1CCC(C(C)C)C(OC(=O)Cn2c(-c3ccc(F)cc3)[n+](C)c3ccccc32)C1 (stereo not given) | -15 | -1.3 | -1 | 0 | -5* | 2 | 0.047*
Cc1cc(=O)oc2c(C(=O)/C=C\c3cccs3)c(O)ccc12 | / | 0.028 | 4 | 0 | -5.7* | 9 | 0.05*
Cc1ccc(C(=O)Nc2ncc(C)s2)o1 | -22 | / | -13 | 0 | / | 0 | /
CCOC(=O)c1nn(C23CC4CC(CC(C4)C2)C3)c2c1C(=O)N(c1ccc(C)cc1)C2=O | -11 | -1.1 | 2 | -3 | / | 2 | /
CC1=C(C#N)C(NC(=O)C2CCCCC2)(C(F)(F)F)C(=O)N1 (stereo not given) | 2 | / | 1 | 1 | / | -19 | /
O=C1c2cccc3c(N4CCCCC4)ccc(c23)C(=O)N1CCO | 1 | -1.7 | 0 | 0 | -5.3* | -9 | 0.035*
CCOCCCNC(=O)c1cc(C)nn1-c1ccccc1 | -16 | 0.77 | 6 | -1 | / | 0 | /
